Efflux pump inh: inhibitors of Candida antifungal efflux pumps expressed in yeast. S. cerevisiae Candida pump triplex, Nile Red efflux. inhibition, % at 10 µM. 0.44% of 330,000 active. AID 485275;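 active means plate passing quality check with inhibition over a set limit, or well fluorescence over plate mean plus 4 SD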;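 further: Nile Red retained in pooled yeast measured as flow cytometry median fluorescence; 0% = buffer negative control and 100% = Enniatin B positive control; higher means more Nile Red kept so more efflux inhibition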
Cneo AK release: causes C. neoformans cell lysis; adenylate kinase release luminescence, 4 h; normalised: neutral wells 0, clomiphene wells 100; lysis activity, % at 15 µM; 0.2% of 360,000 active; AID 651654;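 active means mean lysis activity across replicates of at least 80%, whatever share of replicates individually reach that level; inactive means mean lysis activity below 80%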
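Test system: log-phase Cryptococcus neoformans yeast cells. Input: 5 × 10^6 yeast cells/mL. Medium: fresh YPD growth medium. Doses: single dose. Incubation: static 4 h at 37 °C with compound, 1 h detection. Measured by: luminescent adenylate kinase detection reagent. Read-out: signal increase indicating cell lysis. Benchmarks: Clomiphene.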
C2C12 statin: protects C2C12 myotubes from simvastatin toxicity; ATP luminescence, 48 h; scaled: DMSO 0, geranylgeraniol control 100; rescue of ATP level, % at 7.49 µM; 0.78% of 330,000 active; AID 602340;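 active means mean ATP rescue above about 67%, or every replicate alone reaching that limit, limit read from the data, passing the limit was not always enough; inconclusive means no clear call, values can overlap the other calls; inactive means mean under the limit and some replicate under it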;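 further: myotubes were challenged with 10 µM simvastatin during compound exposure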
SUMO Mot1 rescue: SUMOylation pathway inhibition by Mot1-301 growth rescue; S. cerevisiae Mot1-301 growth rescue, ATP luminescence, 38.5C; percent above DMSO median, 100 means doubled; growth rescue, % at 18.8 µM; 1% of 320,000 active; AID 2716;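 active means every valid replicate shows activation above 250% relative to neutral control wells; inactive means the rest, any valid replicate at or below 250%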;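 further: OY570 slx delta 5 strain wells were the positive control but not used for scaling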
Yeast cmpd fluor: compound fluorescence in yeast efflux pump counter-screen. S. cerevisiae AD/pABC3, flow cytometry. AID 588517. shares compounds with Efflux pump inh. fluorescence ratio to DMSO, % at 10 µM. 4% of 1,700 active;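 active means fluorescence ratio to DMSO above its plate's cutoff, the plate mean ratio plus 5 SD, cut at about 210% in these data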;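 further: unstained yeast with no Nile Red so the signal is compound autofluorescence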
CaMdr1 efflux inh: inhibitors of Candida albicans Mdr1 efflux pump; inhibition, % at 10 µM; S. cerevisiae AD/CaMDR1, Nile Red efflux, flow cytometry; AID 588518; shares compounds with Efflux pump inh; 1% of 1,700 active; in the data active means inhibition above about 26%;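 further: 0% = DMSO vehicle and 100% = reference inhibitor; higher means more Nile Red retained so more efflux inhibition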
CaCdr2 efflux inh: blocks the Candida albicans Cdr2 efflux pump in yeast; shares compounds with Efflux pump inh; S. cerevisiae AD/CaCDR2, Nile Red retention, flow cytometry; Nile Red retention ratio vs DMSO, % at 10 µM; 4% of 1,700 active; AID 588520; in the data active means Nile Red retention ratio vs DMSO above about 190%;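 further: higher ratio means more blocking of Cdr2 efflux of the dye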
CaCdr1 efflux inh: blocks the Candida albicans Cdr1 efflux pump in yeast; shares compounds with Efflux pump inh; S. cerevisiae AD/CaCDR1, Nile Red efflux, flow cytometry; inhibition, % at 10 µM; 1% of 1,700 active; AID 588522;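 active means inhibition above the screen-wide mean plus twice its standard deviation, cut at about 32% in these data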
* marks the source's active call; other numbers are inactive results; i = inactive; ? = inconclusive; . = not tested or not shown; + = active, no number. In the library only some 1.8% were active in any assay of this set; here they are far more common.

SMILES	Efflux pump inh	Cneo AK release	C2C12 statin	SUMO Mot1 rescue	Yeast cmpd fluor	CaMdr1 efflux inh	CaCdr2 efflux inh	CaCdr1 efflux inh
CCc1c(O)nc(SCC(=O)Nc2ccccc2OC)[nH]c1=O	0	-1	-8	-14	.	.	.	.
Cn1cnc([N+](=O)[O-])c1Oc1cccc2ccccc12	1.1*	.	.	-8	103	0	114	0
COCCn1c(=S)[nH]c2sc3c(c2c1=O)CCCC3	1.1*	0	-9	72	87	0	89	0
Cc1cc(NS(=O)(=O)c2ccc(NC(=O)C(CC(C)C)N3C(=O)c4ccccc4C3=O)cc2)nc(C)n1 (centres undefined)	0.9*	1	6	-19	100	0	97	0
Cn1c(=O)c2cc(NC(=O)NCCc3cccs3)ccc2n1C/C=C/c1ccccc1	.	-1	-1	.	.	.	.	.
NC(=S)N=Nc1c(O)n(CCCl)c2ccccc12	0	.	.	-32	.	.	.	.
COc1ccc(C2C(C(=O)Nc3cccc(C)n3)CCC(=O)N2c2ccc(OC)cc2)cc1 (centres undefined)	0	.	.	-1	.	.	.	.
CC(C)(C)c1ccc(OCC(=O)NNC(=O)Cc2cccs2)cc1	0	1	-2	i	.	.	.	.
CCCCCCCCCCOC(=O)Cn1c(COc2ccccc2)[n+](C)c2ccccc21	0	6	-112	150	.	.	.	.
CC1(C(=O)Nc2cccc3c2CCCC3)CCN1C(=O)C1(c2ccc(Cl)cc2)CC1 (centres undefined)	.	-8	19	.	.	.	.	.
COc1ccc(CNC(=O)/C=C/C(=O)O)cc1OC	5.5*	0	2	-10	101	0	96	0
COc1ccc2c(/C=C/c3cc[n+](C)cc3)c[nH]c2c1	9.1*	0	-88	6	+	23	256*	13
CN1CCN(c2ccccc2NC(=O)c2ccc(-c3ccc(Cl)c(Cl)c3)o2)CC1	8.1*	-12	-6	225	85	0	102	0
CCC(=O)N1CCc2cc(Br)cc(S(=O)(=O)NCCN3CCCC3)c21	0	-8	-7	-5	.	.	.	.
CCN(CC)c1ccc(/C=c2\sc3nnc(-c4ccccc4Cl)n3c2=O)cc1	0.7*	-1	.	-3	271*	1	175	1
O=C1C(Cc2ccccc2)Nc2ncnc(N3CCN(c4ccccc4)CC3)c2N1Cc1ccccc1 (centres undefined)	0	2	-2	-5	105	0	87	0
CC[n+]1ccc(/C=C/c2c[nH]c3ccccc23)cc1	2.3*	0	-89	-3	217	3	102	0
COC(=O)c1c(Sc2ccccc2)c2ccccc2n1C	0	0	7	-14	.	.	.	.
Cc1ccc2[nH]cc(/C=C/c3cc[n+](C)cc3)c2c1	9.3*	-1	-101	384	908*	7	137	6
Cc1ccc(/C=C2\SC(=S)N(CC3CCCO3)C2=O)o1 (centres undefined)	0	.	.	8	.	.	.	.
C[C@@H]1CCCCO[C@@H](CN(C)C(=O)Nc2ccccc2)[C@H](C)CN([C@@H](C)CO)C(=O)c2cc(NC(=O)Cc3ccccc3)ccc2O1	.	-3	.	.	.	.	.	.
COc1ccc2[nH]cc(C(=O)CN3CCC(C)CC3)c2c1	8.2*	-1	-2	-6	105	0	112	0
COc1cc(C(=O)NC(CCSC)C(=O)OCC(=O)C(C)(C)C)cc(OC)c1OC (centres undefined)	0	-3	2	.	.	.	.	.
Cc1noc(C)c1C(=O)N1CCC2(CC1)Oc1ccc(F)cc1C(=O)C21CC(c2ccc(Cl)cc2)=NO1 (centres undefined)	6.4*	-1	-30	-22	100	0	98	0
Cc1nn(C(=O)c2ccco2)c(C)c1Sc1ccc(Cl)cc1	0	.	.	-23	.	.	.	.
SMILES	Efflux pump inh	Cneo AK release	C2C12 statin	SUMO Mot1 rescue	Yeast cmpd fluor	CaMdr1 efflux inh	CaCdr2 efflux inh	CaCdr1 efflux inh
O=C(Nc1ccccc1Cl)c1ccccc1Oc1ccc(C(F)(F)F)cc1[N+](=O)[O-]	0.4*	2	13	847	107	0	101	0
CN(C)c1ccc(/C=C2\SC(=S)N(Nc3ncc(C(F)(F)F)cc3Cl)C2=O)cc1	1.2*	-3	9	88	+	0	237*	1
Cc1ccc(/C=c2\sc3nc(-c4ccco4)nn3c2=O)o1	0	-2	.	-1	.	.	.	.
O=C(CCN1CCCCCC1)Nc1ccc2c(c1)OCCO2	0.6*	-4	8	19	101	0	104	0
O=C(NCC1CCCO1)c1ccc(Br)c(S(=O)(=O)N2CCOCC2)c1 (centres undefined)	24*	1	6	2	98	0	106	0
Cc1cc(C)n2c(Br)c(CSc3nc4ccccc4s3)nc2n1	8.0*	0	-1	5	117	0	116	0
O=C(NC(Cc1ccccc1)C(=O)O)c1ccc(S(=O)(=O)N2CCCCC2)cc1 (centres undefined)	6.7*	0	5	-11	114	0	103	0
O=C(COC(=O)CNC(=O)c1ccc(Cl)cc1)Nc1ccc2c(c1)OCCO2	0	.	.	-21	.	.	.	.
O=C(O)CCCC(=O)Nc1nc(-c2ccc(F)cc2)cs1	0	24	-14	-8	.	.	.	.
CCOC(=O)c1[nH]c2ccc(OCC)cc2c1NC(=O)CN1CCN(c2ccccc2)CC1	0	-2	-14	-7	.	.	.	.
COc1ccccc1/C=c1\sc2nc(-c3ccccc3OC)nn2c1=O	0	0	.	-9	100	0	106	0
COc1cccc(CNS(=O)(=O)c2ccc3c(c2)CCN3C(=O)C2CC2)c1	0	.	.	.	.	.	.	.
C[C@H](CO)N1C[C@H](C)[C@@H](CN(C)Cc2ccc(-c3ccccc3)cc2)Oc2c(NC(=O)Nc3ccc(C(F)(F)F)cc3)cccc2C1=O	0	-7	51	-1	92	0	112	0
COCCC(=O)N1CCCC(CNS(=O)(=O)c2ccc(OC)cc2)C1 (centres undefined)	0	.	.	.	.	.	.	.
Cc1ccc(-c2[nH]nc3c2C(c2ccsc2)C(C#N)=C(N)O3)cc1 (centres undefined)	0	1	8	3	.	.	.	.
Cc1sc(NC(=S)NC(=O)c2cccs2)nc1-c1ccc(C(C)C)cc1	0.9*	0	-5	26	103	0	94	0
CCOC(=O)c1c(-c2ccccc2)csc1NC(=O)c1cc(-c2ccccc2OC)on1	0.7*	.	.	-5	89	0	114	0
CN(C)S(=O)(=O)c1ccc(N2CCCC2)c(C(=O)Nc2nc3c(ccc4ccccc43)s2)c1	1.9*	3	6	-4	108	0	123	0
O=C(NNC(=O)C1CCN(C(=O)Nc2ccccc2)CC1)c1ccc(F)cc1	0	1	-9	8	.	.	.	.
CCOc1cc(C2C3=C(CCCC3=O)Nc3nc(C(=O)OC)nn32)ccc1OC (centres undefined)	1.4*	.	.	44	103	0	99	0

Screening results from PubChem BioAssay.
